Assay outcomes (PubChem)
MEX-5 binding: C. elegans MEX-5 TCR-2 RNA binding activity; hit rate 0.38% among 300,000; MEX-5/FITC-TCR2 RNA binding, fluorescence polarization; stronger effect = lower value; activity score (negative = inhibition of binding), % at 10 µM; Q9XUB2;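 active means inhibition past about -25% in most replicates, and total fluorescence under double the plate's negative control median, limit read from the data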
T cell HTS: T cell immune modulators affecting CD8 T cell-vesicle binding; 2C CD8+ T cell-vesicle binding, flow cytometry; stronger effect = lower value; response (vesicle binding), % at 7 µM; hit rate 0.068% among 330,000; AID 2052;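 active means response, share of CD8 T cells binding vesicles, and their 90th percentile fluorescence all below set limits, cut at about 80% in these data, passing the limit was not always enough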;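 further: values below 100% mean blocked vesicle binding to the CD8+ T cells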
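Material: 2C TCR transgenic mouse naive CD8+ T cells, MACS-purified. Also added: QL9-charged Drosophila Ld/ICAM-1/B7-1 vesicles. Timing: binding 1.5 h at 37 °C. Measured by: high-throughput flow cytometry with anti-B7-1 and anti-CD8 staining. Read-out: percent CD8+ FL2 mean versus row control. Controls: Unloaded micro-vesicles (low), QL9 vesicles with 0.7% DMSO (high).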
Keap1-Nrf2 PPI: disrupts human Keap1 binding to Nrf2 peptide; inhibition, % at 9.4 µM; Keap1 Kelch-Nrf2 peptide fluorescence polarization, 1536-well; hit rate 0.15% among 340,000; AID 504523; Q14145; in the data active means inhibition above about 12%;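 further: human Keap1 Kelch domain with fluorescein labeled Nrf2 9mer peptide probe; higher means more block of Keap1 binding to Nrf2 peptide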
GRK2 aptamer HTS: inhibitors of human GRK2 displacing RNA aptamer | P25098 | hit rate 0.59% among 330,000 | AID 488847 | inhibition of aptamer binding, % at 10 µM | bead flow cytometry, FAM-aptamer displacement from GRK2;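 active means inhibition of aptamer binding above 40%, roughly 3 SD of noise, on plates passing a quality check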;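 further: median bead fluorescence of bound FAM aptamer so fluorescent compounds give negative values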
Target sequence (P25098 whole entry, looked up): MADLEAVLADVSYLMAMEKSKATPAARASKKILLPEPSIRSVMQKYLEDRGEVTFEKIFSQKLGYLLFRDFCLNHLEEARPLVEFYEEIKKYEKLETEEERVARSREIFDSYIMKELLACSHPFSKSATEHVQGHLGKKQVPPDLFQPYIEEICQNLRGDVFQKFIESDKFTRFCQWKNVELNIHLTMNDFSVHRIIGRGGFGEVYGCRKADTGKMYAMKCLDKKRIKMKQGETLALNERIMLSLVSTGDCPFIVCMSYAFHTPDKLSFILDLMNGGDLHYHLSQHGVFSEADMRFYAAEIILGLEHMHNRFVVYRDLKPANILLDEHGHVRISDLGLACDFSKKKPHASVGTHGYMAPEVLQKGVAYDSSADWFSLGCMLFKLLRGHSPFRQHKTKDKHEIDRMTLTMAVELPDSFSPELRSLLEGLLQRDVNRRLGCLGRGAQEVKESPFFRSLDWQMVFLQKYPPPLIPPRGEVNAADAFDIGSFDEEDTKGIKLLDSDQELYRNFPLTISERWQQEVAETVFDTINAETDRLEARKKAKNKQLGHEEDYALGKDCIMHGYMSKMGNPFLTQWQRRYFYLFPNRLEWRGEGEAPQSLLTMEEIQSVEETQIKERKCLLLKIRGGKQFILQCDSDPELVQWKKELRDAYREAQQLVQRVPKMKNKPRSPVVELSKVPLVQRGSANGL
EBV gp42 block: EBV gp42 inhibition. Q1HVG2. Fluorescence polarization binding assay, mP read-out. inhibition, % (tested at 21.74 µM). hit rate 0.42% among 220,000. AID 1085; in the data active means inhibition above about 50%
LANA DNA inh: blocks KSHV LANA C-terminal domain binding to DNA; MBP-C-LANA/FAM-LBS DNA binding, fluorescence polarization; inhibition, % at 9 µM; hit rate 0.078% among 340,000; AID 504423;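 active means highest replicate inhibition at or above 60% at 9 µM, even if other replicates fall short; inactive means all replicates below 60% inhibition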
A number is an active result; – = inactive; · = no result shown. Only some compounds are listed: those with a hit (about 1.3% of all), similar ones and a draw of the others.

SMILES	MEX-5 binding	T cell HTS	Keap1-Nrf2 PPI	GRK2 aptamer HTS	EBV gp42 block	LANA DNA inh
Fc1nc(F)c(F)c(NCCCNc2c(F)c(F)nc(F)c2F)c1F	–	–	–	–	–	–
Cc1ccc(NC(=O)C(=O)NCC2CCCN2S(=O)(=O)c2cccs2)cc1C (stereo unspecified)	–	–	–	–	·	–
O=c1nc2ccccc2c(NS(=O)(=O)c2ccc(Cl)cc2)n1-c1ccccc1	–	–	–	–	–	–
Cc1ccc(/C(O)=C2/C(=O)C(=O)N(CCN3CCOCC3)C2c2ccccn2)cc1 (stereo unspecified)	–	–	–	–	–	–
CC(=O)N(Cc1ccccc1)Cc1nc2sc(C)c(C)c2c(=O)[nH]1	–	–	–	–	–	–
NC(=O)c1c(NC(=O)Cn2nc(C(=O)O)c3ccccc3c2=O)sc2c1CCC2	–	–	–	–	–	–
CCN(CC)C(=O)c1[nH]cnc1C(=O)Nc1ccon1	·	–	–	–	·	–
COc1cc(/C=C/C(=O)N2CCN(Cc3ccccc3)CC2)cc(OC)c1OC	–	–	–	–	·	–
O=C(Oc1ccc2c(c1)O/C(=C\c1ccncc1)C2=O)c1cccs1	–	–	–	–	–	–
COCCNC(=O)C(c1ccc(C)o1)N(C(=O)c1snc(C(N)=O)c1N)c1cc(C)cc(C)c1 (stereo unspecified)	–	–	–	–	–	–
O=c1c(/C=N/Nc2ccccc2)c(Sc2nnnn2-c2ccccc2)nc2ccccn12	·	·	–	·	152.4	–
CC(C)(C)N(NC(=O)Nc1ccccc1)C(=O)c1ccccc1	–	–	–	–	–	–
Nc1c(C(=O)N/N=C/c2cccnc2)oc2nc(-c3ccccc3)cc(-c3ccco3)c12	-37	–	–	–	–	–
C=CCn1c(Cc2nc3ccccc3[nH]2)n[nH]c1=S	-51.1	–	–	–	–	–
CCc1ccc(CNC(=O)C2CCN(S(=O)(=O)N3CC(C)CC(C)C3)CC2)cc1 (stereo unspecified)	–	–	–	–	·	–
OCC1CCCN(c2ncnc3scc(-c4ccccc4)c23)C1 (stereo unspecified)	–	–	–	–	–	–
CC1CCCCC1NC(=O)CN1C(=O)c2cccc(N)c2C1=O (stereo unspecified)	–	·	–	·	79	–
COc1ccccc1C(=O)Oc1ccc2c(c1)O/C(=C\c1ccncc1)C2=O	-26	–	–	–	–	–
Cc1ccccc1C(=O)Nc1ccnn1C1CCN(Cc2ccc(CO)o2)CC1	–	–	–	–	·	–
Cc1nn2c(NCCCN(C)C)c3c(nc2c1-c1ccccc1)CCC3	–	–	–	–	–	–
O=C(Nc1ccccc1)Nc1cc(S(=O)(=O)N2CCOCC2)ccc1N1CCCC1	–	–	–	–	–	–
CN(C)c1ccc(/C=N/NC2=NS(=O)(=O)c3ccccc32)cc1	-41	–	–	–	·	–
C=CCn1cccc(C(=O)Nc2cc(OC)c(OC)c(OC)c2)c1=O	–	–	–	–	–	–
CCN(CC)c1ccc(C=C2C(=O)OC3(CCCC3)OC2=O)cc1	–	–	–	–	–	–
CCCC(=O)Nc1ccc2c(c1)nc1n2CCN(CCOC)C1	–	–	–	–	·	–
SMILES	MEX-5 binding	T cell HTS	Keap1-Nrf2 PPI	GRK2 aptamer HTS	EBV gp42 block	LANA DNA inh
N#C/C(=C(/O)c1ccco1)c1nc2ccccc2s1	–	–	–	–	–	–
CCOc1ccc(CN2CCN(Cc3cn(CC)nc3C)CC2CCO)cc1 (stereo unspecified)	–	–	–	–	–	–
CSCC[C@H](NC(=O)OC(C)(C)C)C(=O)N/N=C/c1ccc2nccnc2c1	·	–	–	–	–	–
COc1ccc(S(=O)(=O)N2CCN(CC(=O)Nc3cccc(OC)c3)CC2)cc1	–	–	–	–	·	–
C=CCn1c(=O)[nH]c2nc3cc(N=CN(C)C)c(C)cc3nc2c1=O	-51	–	–	–	118	–
C=CCN1CC(c2nc3ccccc3n2CCOc2ccccc2)CC1=O (stereo unspecified)	–	–	–	–	58	–
C/C(=N\NC(=S)NCc1ccccc1)c1ccc2ccccc2c1	–	–	–	98.0	–	–
O=C(NCc1ccon1)c1ccc(OC2CCN(CCc3ccccc3)CC2)cc1	–	–	–	–	–	–
Cc1ccc(Cl)cc1NS(=O)(=O)c1cn(C)nc1C	–	–	–	–	·	–
Cc1ccc(NC(=O)CC2SC(=O)NC2=O)cc1 (stereo unspecified)	–	–	–	–	–	–
O=C(CC1OCC2CCCN2C1=O)Nc1ccc([N+](=O)[O-])cc1 (stereo unspecified)	–	–	–	–	·	–
CCN(CC)S(=O)(=O)c1ccc(C(=O)/C=C/c2ccc(-c3ccc([N+](=O)[O-])cc3)o2)cc1	–	–	–	–	86	–
c1ccc(C2=NNC(c3ccccn3)=NN2)nc1	-36.3	–	–	–	·	–
O=c1nc2c(O)cccn2c2c1c(=O)[nH]c1ccccc12	-26.3	·	–	·	104.1	–
CS(=O)(=O)N1CCN(c2ccc(NC(=S)NC(=O)c3ccccc3[N+](=O)[O-])cc2)CC1	–	–	–	–	–	–
COc1ccccc1NS(=O)(=O)c1ccc(C(=O)Nc2ncccc2O)cc1	·	–	–	–	·	–
CCn1c(O)c(/C=N/N=C/c2ccccc2)c2ccc(C3=NNC(=O)CC3)cc21	–	–	–	–	60	–
CN(CC(=O)N1CCC(C(N)=O)CC1)S(=O)(=O)c1ccc2ccccc2c1	–	–	–	–	·	–
O=C1C2CC=C(Cl)CC2C(=O)N1CC1Cc2ccccc2CO1 (stereo unspecified)	-25.9	–	–	–	–	–
CCCOc1cc(N(CC)CC)ccc1/C=C(/C#N)c1nc2ccc(C)cc2[nH]1	–	–	–	–	92	–
CCCCCC(=O)NCC(C)NC(=O)CCCCC (stereo unspecified)	–	0.0	–	–	–	–
CCCCNC(=O)c1ccc(CS(=O)(=O)c2cccc(C(F)(F)F)c2)o1	–	–	–	–	–	–
CCCn1c(CN2CCN(C(=O)OCC)CC2)nc2cc(NC(C)=O)ccc21	–	–	–	–	·	–
CC(=O)Nc1ccc(N2CCc3c(C)c(C#N)c4nc5ccccc5n4c32)cc1	–	–	·	–	59.1	·
C=CCSc1nnc(N2C(=O)C(O)=C(C(=O)c3ccco3)C2c2ccccc2F)s1 (stereo unspecified)	-35	–	–	–	·	–
CC(/C=C/C=C/c1ccccc1)=N/NC(=O)CNc1ccccc1C	–	–	–	55.0	–	–
CC1=NN(C(N)=S)C(=O)C1N=Nc1ccc(S(N)(=O)=O)cc1 (stereo unspecified)	-68.7	–	–	–	·	–
